Data from ChEMBL document CHEMBL1154449, “Synthesis, characterization and in vitro antibacterial activity of thiourea and urea derivatives of steroids” (2008).
In brackets after ≈: the same amount, converted by molar mass.

Key:
Streptococcus pyogenes [1] = experiment: Antibacterial activity against Streptococcus pyogenes after 18 hrs at 37 degC by microdilution method; assay type: functional; conditions: in the assay text read “macrodilution” for “microdilution”
Staphylococcus aureus [2] = experiment: Antibacterial activity against Staphylococcus aureus at 1 mg/disk after 18 hrs at 36 degC by disk diffusion method; assay type: functional
Method in brief: (§1)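 Disk diffusion. Strains were subcultured in BHI for 18 h at 37 °C, then suspended in saline by McFarland to about […] CFU/mL. The suspension was mixed with sterile antibiotic agar at 40 °C and poured onto plates, and 6.0 mm paper disks were applied. Test compound stock was made in DMSO and diluted to several concentrations applied to disks. Chloramphenicol disks served as positive control and DMSO disks as negative control. Inhibition zone (mm) was read after 18 h at 36 °C.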

Streptococcus pyogenes [3] = experiment: Antibacterial activity against Streptococcus pyogenes at 1 mg/disk after 18 hrs at 36 degC by disk diffusion method; assay type: functional; method in brief: as §1
Salmonella typhimurium [4] = experiment: Antibacterial activity against Salmonella Typhimurium at 1 mg/disk after 18 hrs at 36 degC by disk diffusion method; assay type: functional, Salmonella enterica subsp. enterica serovar Typhimurium; method in brief: as §1
Escherichia coli [5] = experiment: Antibacterial activity against Escherichia coli after 18 hrs at 37 degC by microdilution method; assay type: functional
Salmonella typhimurium [6] = experiment: Antibacterial activity against Salmonella Typhimurium after 18 hrs at 37 degC by microdilution method; assay type: functional, Salmonella enterica subsp. enterica serovar Typhimurium; conditions: Salmonella enterica, in the assay text read “macrodilution” for “microdilution”
Escherichia coli [7] = experiment: Antibacterial activity against Escherichia coli at 1 mg/disk after 18 hrs at 36 degC by disk diffusion method; assay type: functional; method in brief: as §1
Staphylococcus aureus [8] = experiment: Antibacterial activity against Staphylococcus aureus after 18 hrs at 37 degC by microdilution method; assay type: functional; conditions: in the assay text read “macrodilution” for “microdilution”
Escherichia coli [9] = experiment: Antibacterial activity against Escherichia coli at 30 ug/disk after 18 hrs at 36 degC by disk diffusion method; assay type: functional; conditions: read-out: IZ; method in brief: as §1
Salmonella typhimurium [10] = experiment: Antibacterial activity against Salmonella Typhimurium at 30 ug/disk after 18 hrs at 36 degC by disk diffusion method; assay type: functional, Salmonella enterica subsp. enterica serovar Typhimurium; conditions: Salmonella enterica, read-out: IZ; method in brief: as §1
Staphylococcus aureus [11] = experiment: Antibacterial activity against Staphylococcus aureus at 30 ug/disk after 18 hrs at 36 degC by disk diffusion method; assay type: functional; conditions: read-out: IZ
Method in brief: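 S. aureus subcultured in BHI medium 18 h at 37 °C, then suspended in saline per McFarland protocol; suspension mixed with sterile antibiotic agar at 40 °C and poured as plates. Paper disks (6.0 mm) loaded with DMSO-dissolved compound at graded concentrations; chloramphenicol disk positive control, DMSO disk negative control. Inhibition zone diameter (mm) read after 18 h at 36 °C.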

Streptococcus pyogenes [12] = experiment: Antibacterial activity against Streptococcus pyogenes at 30 ug/disk after 18 hrs at 36 degC by disk diffusion method; assay type: functional; conditions: read-out: IZ; method in brief: as §1

| Structure (SMILES) | MIC (Streptococcus pyogenes [1]) [µg/mL] | MIC (Escherichia coli [5]) [µg/mL] | MIC (Salmonella typhimurium [6]) [µg/mL] | MIC (Staphylococcus aureus [8]) [µg/mL] | inhibition zone (IZ) (Staphylococcus aureus [2]) [mm] | inhibition zone (IZ) (Streptococcus pyogenes [3]) [mm] | inhibition zone (IZ) (Salmonella typhimurium [4]) [mm] | inhibition zone (IZ) (Escherichia coli [7]) [mm] | zone of inhibition at 30 µg/disc (Escherichia coli [9]) [mm] | zone of inhibition at 30 µg/disc (Salmonella typhimurium [10]) [mm] | zone of inhibition at 30 µg/disc (Staphylococcus aureus [11]) [mm] | zone of inhibition at 30 µg/disc (Streptococcus pyogenes [12]) [mm] |
| --- | --- | --- | --- | --- | --- | --- | --- | --- | --- | --- | --- | --- |
| CC[C@H](/C=C/[C@@H](C)[C@H]1CC[C@H]2[C@@H]3C4=C[C@]5(C[C@@H](OC(C)=O)CC[C@]5(C)[C@H]3CC[C@]12C)NC(=O)N4)C(C)C | 128 (≈ 251 µM) | 64 (≈ 125 µM) | 128 (≈ 251 µM) | 64 (≈ 125 µM) | 14.4 | 12.4 | 15.2 | 16.3 |  |  |  |  |
| O=C(N[C@H](CO)[C@H](O)c1ccc([N+](=O)[O-])cc1)C(Cl)Cl [CHLORAMPHENICOL] |  |  |  |  |  |  |  |  | 20 | 25.2 | 21 | 22.2 |
| CC(C)CCC[C@@H](C)[C@H]1CC[C@H]2[C@@H]3CC=C4C[C@@H](O)CC[C@]4(C)[C@H]3CC[C@]12C [CHOLESTEROL] | 512 (≈ 1320 µM) | 512 (≈ 1320 µM) | 512 (≈ 1320 µM) | 512 (≈ 1320 µM) | 9.2 | 7.8 | 8.2 | 9 |  |  |  |  |

More lines, in order of falling MIC (Streptococcus pyogenes [1]), values ahead:

| MIC (Streptococcus pyogenes [1]) [µg/mL] | MIC (Escherichia coli [5]) [µg/mL] | MIC (Salmonella typhimurium [6]) [µg/mL] | MIC (Staphylococcus aureus [8]) [µg/mL] | Structure (SMILES) | inhibition zone (IZ) (Staphylococcus aureus [2]) [mm] | inhibition zone (IZ) (Streptococcus pyogenes [3]) [mm] | inhibition zone (IZ) (Salmonella typhimurium [4]) [mm] | inhibition zone (IZ) (Escherichia coli [7]) [mm] | zone of inhibition at 30 µg/disc (Escherichia coli [9]) [mm] | zone of inhibition at 30 µg/disc (Salmonella typhimurium [10]) [mm] | zone of inhibition at 30 µg/disc (Staphylococcus aureus [11]) [mm] | zone of inhibition at 30 µg/disc (Streptococcus pyogenes [12]) [mm] |
| --- | --- | --- | --- | --- | --- | --- | --- | --- | --- | --- | --- | --- |
| 128 (≈ 263 µM) | 128 (≈ 263 µM) | 128 (≈ 263 µM) | 64 (≈ 131 µM) | CC[C@H](/C=C/[C@@H](C)[C@H]1CC[C@H]2[C@@H]3C4=C[C@]5(C[C@@H](Cl)CC[C@]5(C)[C@H]3CC[C@]12C)NC(=O)N4)C(C)C | 16.8 | 15.2 | 14.4 | 14.8 |  |  |  |  |
| 64 (≈ 121 µM) | 32 (≈ 60.7 µM) | 32 (≈ 60.7 µM) | 32 (≈ 60.7 µM) | CC[C@H](/C=C/[C@@H](C)[C@H]1CC[C@H]2[C@@H]3C4=C[C@]5(C[C@@H](OC(C)=O)CC[C@]5(C)[C@H]3CC[C@]12C)NC(=S)N4)C(C)C | 22.5 | 21.6 | 19.4 | 23.4 |  |  |  |  |
| 64 (≈ 127 µM) | 32 (≈ 63.6 µM) | 32 (≈ 63.6 µM) | 64 (≈ 127 µM) | CC[C@H](/C=C/[C@@H](C)[C@H]1CC[C@H]2[C@@H]3C4=C[C@]5(C[C@@H](Cl)CC[C@]5(C)[C@H]3CC[C@]12C)NC(=S)N4)C(C)C | 19.7 | 23.2 | 18.7 | 20.7 |  |  |  |  |
